Test results reported in ChEMBL document CHEMBL2046406 (J Med Chem, 2012).
Calls of active or inactive are those of the source. The rule behind the calls is not given here.

Key:
[1] = target: T1, Kappa-type opioid receptor (Homo sapiens, UniProt P41145); experiment: biochemical; format: cell-based, CHO
Homo sapiens [2] = species on record: Homo sapiens; experiment: Selectivity index, ratio of inhibition of human kappa opioid receptor to inhibition of human mu opioid receptor
Homo sapiens [3] = species on record: Homo sapiens; experiment: Selectivity index, ratio of inhibition of human delta opioid receptor to inhibition of human mu opioid receptor
[4] = target: T2, Delta-type opioid receptor (Homo sapiens, UniProt P41143); experiment: Displacement of [3H]-naltrindole from human delta opioid receptor expressed in CHO cells after 3 hrs by scintillation counting; format: cell-based
T2 sequence (P41143 whole entry): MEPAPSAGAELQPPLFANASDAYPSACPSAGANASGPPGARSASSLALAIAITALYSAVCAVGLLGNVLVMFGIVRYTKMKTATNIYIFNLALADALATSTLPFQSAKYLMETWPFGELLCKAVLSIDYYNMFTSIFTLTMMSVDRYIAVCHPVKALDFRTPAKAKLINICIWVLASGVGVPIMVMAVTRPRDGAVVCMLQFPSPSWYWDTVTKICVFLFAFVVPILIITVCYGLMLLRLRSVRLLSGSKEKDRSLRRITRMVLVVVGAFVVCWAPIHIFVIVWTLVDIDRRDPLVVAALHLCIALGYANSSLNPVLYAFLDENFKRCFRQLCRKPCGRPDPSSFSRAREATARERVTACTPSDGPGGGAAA
Summary of the method: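 CHO membranes expressing human KOR or DOR incubated with radioligand and 12 compound concentrations in 1 mL 50 mM Tris-HCl, pH 7.5, at 25 °C. […] Nonspecific binding with 10 μM naloxone. Three experiments in triplicate.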

Mu-type opioid receptor [5] = target: T3, Mu-type opioid receptor (Homo sapiens, UniProt P35372); experiment: biochemical; format: cell-based, CHO
T3 sequence (P35372 whole entry): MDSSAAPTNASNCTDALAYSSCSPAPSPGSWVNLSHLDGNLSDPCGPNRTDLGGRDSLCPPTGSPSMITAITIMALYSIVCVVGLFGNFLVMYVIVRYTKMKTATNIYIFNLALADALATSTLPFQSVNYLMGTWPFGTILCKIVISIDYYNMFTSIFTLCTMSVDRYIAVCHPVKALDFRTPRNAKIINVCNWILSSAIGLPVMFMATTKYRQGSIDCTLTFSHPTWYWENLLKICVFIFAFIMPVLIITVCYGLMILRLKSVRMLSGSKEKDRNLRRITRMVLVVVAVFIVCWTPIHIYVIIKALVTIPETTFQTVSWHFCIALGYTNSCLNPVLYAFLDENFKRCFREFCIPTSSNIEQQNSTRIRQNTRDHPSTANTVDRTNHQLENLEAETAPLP

Mu-type opioid receptor [6] = target: T3, Mu-type opioid receptor; experiment: Agonist activity at human mu opioid receptor expressed in CHO cells assessed as stimulation of […]GTPgammaS binding after 60 mins by scintillation counting relative to control; format: functional, cell-based
Mu-type opioid receptor [7] = target: T3, Mu-type opioid receptor; experiment: Agonist activity at human mu opioid receptor expressed in CHO cells assessed as stimulation of […]GTPgammaS binding after 60 mins by scintillation counting; format: functional, cell-based
[8] = target: T1, Kappa-type opioid receptor; experiment: Agonist activity at human kappa opioid receptor expressed in CHO cells assessed as stimulation of […]GTPgammaS binding after 60 mins by scintillation counting; format: functional, cell-based
Mu-type opioid receptor [9] = target: T3, Mu-type opioid receptor; experiment: Antagonist activity at human mu opioid receptor expressed in CHO cells assessed as inhibition of DAMGO-induced […]GTPgammaS binding after 60 mins by scintillation counting relative to control; format: functional, cell-based
[10] = target: T1, Kappa-type opioid receptor; experiment: Antagonist activity at human kappa opioid receptor expressed in CHO cells assessed as inhibition of U50488-induced […]GTPgammaS binding after 60 mins by scintillation counting; format: functional, cell-based
Summary of the method: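 κ antagonism: hKOR-CHO membranes incubated with compound plus 100 nM U50,488.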

[11] = target: T1, Kappa-type opioid receptor; experiment: Agonist activity at human kappa opioid receptor expressed in CHO cells assessed as stimulation of […]GTPgammaS binding after 60 mins by scintillation counting relative to control; format: functional, cell-based
Summary of the method: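 Membranes from CHO cells stably expressing human KOR (15 μg protein per tube) or MOR (7.5 μg protein per tube). Nonspecific binding with 10 μM GTPγS. Filtration, then scintillation counting. Triplicate, at least three experiments.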

Mu-type opioid receptor [12] = target: T3, Mu-type opioid receptor; experiment: Antagonist activity at human mu opioid receptor expressed in CHO cells assessed as inhibition of DAMGO-induced […]GTPgammaS binding after 60 mins by scintillation counting; format: functional, cell-based
Homo sapiens [13] = species on record: Homo sapiens; experiment: Selectivity index, ratio of inhibition of human delta opioid receptor to inhibition of human kappa opioid receptor
[14] = target: T2, Delta-type opioid receptor; experiment: Displacement of [3H]-naltrindole from human delta opioid receptor expressed in CHO cells at 10 uM after 3 hrs by scintillation counting; format: cell-based

T1 sequence (P41145 whole entry): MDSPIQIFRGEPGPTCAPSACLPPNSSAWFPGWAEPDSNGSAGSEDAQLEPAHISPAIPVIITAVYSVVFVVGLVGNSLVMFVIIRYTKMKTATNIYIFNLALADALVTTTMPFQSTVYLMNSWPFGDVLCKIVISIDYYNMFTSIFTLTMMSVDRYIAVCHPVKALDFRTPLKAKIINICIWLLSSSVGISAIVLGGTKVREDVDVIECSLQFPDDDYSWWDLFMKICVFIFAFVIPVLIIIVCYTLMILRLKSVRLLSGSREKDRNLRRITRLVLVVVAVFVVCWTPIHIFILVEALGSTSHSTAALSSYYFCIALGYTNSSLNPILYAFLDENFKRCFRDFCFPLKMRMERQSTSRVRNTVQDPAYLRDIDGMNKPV

| SMILES | Ki [1] | Selectivity ratio (Homo sapiens [2]) | Selectivity ratio (Homo sapiens [3]) | Ki [4] | Ki (Mu-type opioid receptor [5]) | Emax (Mu-type opioid receptor [6]) | EC50 (Mu-type opioid receptor [7]) | EC50 [8] | Imax (Mu-type opioid receptor [9]) | Activity [10] | Emax [11] | IC50 (Mu-type opioid receptor [12]; read-out: IC50) | Selectivity ratio (Homo sapiens [13]) | inhibition [14] | IC50 (Mu-type opioid receptor [12]; cho) |
| --- | --- | --- | --- | --- | --- | --- | --- | --- | --- | --- | --- | --- | --- | --- | --- |
| COc1cccc(CN(C)c2ccc3c(c2)[C@@]24CCCC[C@H]2[C@@H](C3)N(CC2CCC2)CC4)c1 | 25 nM | 27 | 2 | 350 nM | 13 nM |  |  |  |  |  |  |  |  |  |  |
| COc1ccc(CNc2ccc3c(c2)[C@@]24CCCC[C@H]2[C@@H](C3)N(CC2CC2)CC4)cc1 |  | 65 | 2 |  |  | 30% | 6.8 nM | 5.3 nM | 67% | inactive | 130% | 10 nM |  |  |  |
| COc1ccc(CNc2ccc3c(c2)[C@@]24CCCC[C@H]2[C@@H](C3)N(CC2CCC2)CC4)cc1 | 4.5 nM | 300 | 5 | 260 nM | 0.86 nM | 34% | 7.8 nM | 50 nM | 55% | inactive | 120% | 150 nM |  |  |  |
| COc1ccccc1CN(C)c1ccc2c(c1)[C@@]13CCCC[C@H]1[C@@H](C2)N(CC1CCC1)CC3 | 19 nM | 14 |  | 190 nM | 14 nM |  |  |  |  |  |  |  | 14 |  |  |
| Oc1ccc(CNc2ccc3c(c2)[C@@]24CCCC[C@H]2[C@@H](C3)N(CC2CC2)CC4)cc1 | 0.27 nM | 44 |  | 13 nM | 0.28 nM | 19% |  | 1.8 nM | 80% | inactive | 100% | 7.6 nM | 44 |  |  |
| Oc1ccccc1CNc1ccc2c(c1)[C@@]13CCCC[C@H]1[C@@H](C2)N(CC1CCC1)CC3 | 1.7 nM | 65 |  | 110 nM | 1.7 nM | 49% | 38 nM | 47 nM | 32% | inactive | 130% | 810 nM | 65 |  |  |
| CN(Cc1cccc(O)c1)c1ccc2c(c1)[C@@]13CCCC[C@H]1[C@@H](C2)N(CC1CCC1)CC3 | 23 nM | 10 |  | 170 nM | 17 nM |  |  |  |  |  |  |  | 10 |  |  |
| Oc1cccc(CNc2ccc3c(c2)[C@@]24CCCC[C@H]2[C@@H](C3)N(CC2CC2)CC4)c1 | 0.36 nM | 260 | 2 | 41 nM | 0.16 nM | 27% |  | 3.9 nM | 79% | inactive | 98% | 3.5 nM |  |  |  |
| CN1CC[C@]23c4c5ccc(NCc6ccccc6O)c4O[C@H]2[C@@H](O)C=C[C@H]3[C@H]1C5 | 370 nM |  |  |  |  |  |  |  |  |  |  |  |  | 27% |  |
| COc1ccccc1CNc1ccc2c(c1)[C@@]13CCCC[C@H]1[C@@H](C2)N(CC1CCC1)CC3 | 2.2 nM | 28 |  | 61 nM | 2.7 nM |  |  |  |  |  |  |  | 28 |  |  |
| COc1ccccc1CNc1ccc2c(c1)[C@@]13CCCC[C@H]1[C@@H](C2)N(CC1CC1)CC3 | 1.3 nM | 130 |  | 160 nM | 1.2 nM |  |  |  |  |  |  |  | 130 |  |  |
| Oc1cccc(CNc2ccc3c(c2)[C@@]24CCCC[C@H]2[C@@H](C3)N(CC2CCC2)CC4)c1 | 1.9 nM | 720 | 6 | 230 nM | 0.32 nM | 30% |  |  | 74% |  |  | 4.8 nM |  |  |  |
| Clc1ccc(CNc2ccc3c(c2)[C@@]24CCCC[C@H]2[C@@H](C3)N(CC2CCC2)CC4)cc1 | 4.5 nM | 59 | 3 | 100 nM | 1.7 nM |  |  |  |  |  |  |  |  |  |  |
| COc1ccccc1CNc1ccc2c3c1O[C@H]1[C@@H](O)C=C[C@H]4[C@@H](C2)N(C)CC[C@@]341 | 220 nM |  |  |  |  |  |  |  | inactive |  |  |  |  | 22% | Not Active |
| c1cc2c(cc1CNc1ccc3c(c1)[C@@]14CCCC[C@H]1[C@@H](C3)N(CC1CC1)CC4)OCO2 | 0.53 nM | 120 | 3 | 20 nM | 0.17 nM | 18% |  | 0.077 nM | 72% | inactive | 120% | 0.21 nM |  |  |  |
| CN(Cc1ccc(O)cc1)c1ccc2c(c1)[C@@]13CCCC[C@H]1[C@@H](C2)N(CC1CCC1)CC3 | 4.1 nM | 170 |  | 530 nM | 3.2 nM |  |  |  |  |  |  |  | 170 |  |  |
| c1cc2c(cc1CNc1ccc3c(c1)[C@@]14CCCC[C@H]1[C@@H](C3)N(CC1CCC1)CC4)OCO2 | 1.1 nM | 160 | 3 | 53 nM | 0.34 nM | 39% | 3.6 nM | 27 nM | 60% | inactive | 130% | 94 nM |  |  |  |
| O=[N+]([O-])c1cccc(CNc2ccc3c(c2)[C@@]24CCCC[C@H]2[C@@H](C3)N(CC2CCC2)CC4)c1 | 1.1 nM | 350 | 3 | 150 nM | 0.43 nM | 70% | 1.1 nM | 0.79 nM | 49% | inactive | 140% | 6.8 nM |  |  |  |
| COc1ccc2c3c1O[C@H]1C(=O)CC[C@H]4[C@@H](C2)N(C)CC[C@]314 |  |  |  |  |  |  |  |  |  |  |  |  |  | 37% |  |
| CN1CC[C@]23CCCC[C@H]2[C@H]1Cc1ccc(NCc2cccc(O)c2)cc13 | 10 nM |  |  | 720 nM | 0.42 nM |  | 6.5 nM | 230 nM |  | inactive | 140% |  |  |  | Not Active |
| COc1cccc(CNc2ccc3c(c2)[C@@]24CCCC[C@H]2[C@@H](C3)N(CC2CCC2)CC4)c1 | 3.5 nM | 220 | 5 | 150 nM | 0.69 nM | 39% | 3.8 nM | 39 nM | 66% | inactive | 120% | 80 nM |  |  |  |
| COc1cccc(CNc2ccc3c(c2)[C@@]24CCCC[C@H]2[C@@H](C3)N(CC2CC2)CC4)c1 | 1.5 nM | 220 | 3 | 110 nM | 0.51 nM | 23% |  | 0.43 nM | 77% | inactive | 130% | 2 nM |  |  |  |
| CN(Cc1ccc(Cl)cc1)c1ccc2c(c1)[C@@]13CCCC[C@H]1[C@@H](C2)N(CC1CCC1)CC3 | 27 nM | 28 |  | 730 nM | 26 nM |  |  |  |  |  |  |  | 28 |  |  |
| C[C@@H](NC(=O)[C@@H](N)Cc1ccc(O)cc1)C(=O)NCC(=O)N(C)[C@@H](Cc1ccccc1)C(=O)NCCO |  |  |  |  |  |  |  |  | inactive |  |  |  |  |  |  |
| CN1CC[C@]23c4c5ccc(NCc6ccc(O)cc6)c4O[C@H]2[C@@H](O)C=C[C@H]3[C@H]1C5 | 560 nM | 230 | 13 |  | 44 nM |  |  |  |  |  |  |  |  | 19% |  |
| c1ccc(CNc2ccc3c(c2)[C@@]24CCCC[C@H]2[C@@H](C3)N(CC2CC2)CC4)cc1 |  | 112 |  |  |  |  |  |  |  |  |  |  | 112 |  |  |
| Oc1ccc(CNc2ccc3c(c2)[C@@]24CCCC[C@H]2[C@@H](C3)N(CC2CCC2)CC4)cc1 | 2.3 nM | 340 | 7 | 120 nM | 0.35 nM | 38% | 3.6 nM | 38 nM | 56% | inactive | 130% | 75 nM |  |  |  |
| COc1cccc(CNc2ccc3c4c2O[C@H]2[C@@H](O)C=C[C@H]5[C@@H](C3)N(C)CC[C@@]452)c1 | 500 nM |  |  |  |  |  |  |  |  |  |  |  |  | 33% |  |
| COc1ccc(CN(C)c2ccc3c(c2)[C@@]24CCCC[C@H]2[C@@H](C3)N(CC2CCC2)CC4)cc1 | 8.5 nM | 34 |  | 290 nM | 9.5 nM |  |  |  |  |  |  |  | 34 |  |  |
| c1ccc(CNc2ccc3c(c2)[C@@]24CCCC[C@H]2[C@@H](C3)N(CC2CCC2)CC4)cc1 |  | 76 | 2 |  |  |  |  |  |  |  |  |  |  |  |  |
